Laboratory results reported in ChEMBL document CHEMBL4406821, “Novel dual inhibitors targeting CDK4 and VEGFR2 synergistically suppressed cancer progression and angiogenesis” (Eur J Med Chem, 2019).

Assays:
[1] = target: Vascular endothelial growth factor receptor 2 (Homo sapiens, UniProt P35968); assay: Inhibition of recombinant human VEGFR2 (790 to end residues) using myelin ba as substrate at 1 uM incubated for 40 mins by [gamma-33P]-ATP based radiometric assay relative to control
How it was run: (§1)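 Kinase panel profiling at 1 μM performed by Eurofins KinaseProfiler; percent inhibition reported as mean of two independent experiments.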

[2] = target: CDK4/Cyclin D3 (Homo sapiens) (UniProt P11802+P30281); assay: Inhibition of recombinant full length human CDK4/Cyclin D3 using Rb-fragmen as substrate at 1 uM incubated for 40 mins by [gamma-33P]-ATP based radiometric assay relative to control; type: protein-complex assay; how it was run: as §1
T47D = assay: Antiproliferative activity against human T47D cells assessed as reduction in cell viability measured after 72 hrs by CCK8 assay; type: functional, cell-based
How it was run: (§2)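 Cells were seeded at 3×10³ cells/well and exposed to a range of concentrations or vehicle for 72 h. Viability was read by CCK-8 at 450 nm, with DMSO as blank and five replicates per sample. IC50 was calculated from the dose-response.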

HeLa = assay: Antiproliferative activity against human HeLa cells assessed as reduction in cell viability measured after 72 hrs by CCK8 assay; type: functional, cell-based; how it was run: as §2

Chain of Vascular endothelial growth factor receptor 2 (P35968 whole entry): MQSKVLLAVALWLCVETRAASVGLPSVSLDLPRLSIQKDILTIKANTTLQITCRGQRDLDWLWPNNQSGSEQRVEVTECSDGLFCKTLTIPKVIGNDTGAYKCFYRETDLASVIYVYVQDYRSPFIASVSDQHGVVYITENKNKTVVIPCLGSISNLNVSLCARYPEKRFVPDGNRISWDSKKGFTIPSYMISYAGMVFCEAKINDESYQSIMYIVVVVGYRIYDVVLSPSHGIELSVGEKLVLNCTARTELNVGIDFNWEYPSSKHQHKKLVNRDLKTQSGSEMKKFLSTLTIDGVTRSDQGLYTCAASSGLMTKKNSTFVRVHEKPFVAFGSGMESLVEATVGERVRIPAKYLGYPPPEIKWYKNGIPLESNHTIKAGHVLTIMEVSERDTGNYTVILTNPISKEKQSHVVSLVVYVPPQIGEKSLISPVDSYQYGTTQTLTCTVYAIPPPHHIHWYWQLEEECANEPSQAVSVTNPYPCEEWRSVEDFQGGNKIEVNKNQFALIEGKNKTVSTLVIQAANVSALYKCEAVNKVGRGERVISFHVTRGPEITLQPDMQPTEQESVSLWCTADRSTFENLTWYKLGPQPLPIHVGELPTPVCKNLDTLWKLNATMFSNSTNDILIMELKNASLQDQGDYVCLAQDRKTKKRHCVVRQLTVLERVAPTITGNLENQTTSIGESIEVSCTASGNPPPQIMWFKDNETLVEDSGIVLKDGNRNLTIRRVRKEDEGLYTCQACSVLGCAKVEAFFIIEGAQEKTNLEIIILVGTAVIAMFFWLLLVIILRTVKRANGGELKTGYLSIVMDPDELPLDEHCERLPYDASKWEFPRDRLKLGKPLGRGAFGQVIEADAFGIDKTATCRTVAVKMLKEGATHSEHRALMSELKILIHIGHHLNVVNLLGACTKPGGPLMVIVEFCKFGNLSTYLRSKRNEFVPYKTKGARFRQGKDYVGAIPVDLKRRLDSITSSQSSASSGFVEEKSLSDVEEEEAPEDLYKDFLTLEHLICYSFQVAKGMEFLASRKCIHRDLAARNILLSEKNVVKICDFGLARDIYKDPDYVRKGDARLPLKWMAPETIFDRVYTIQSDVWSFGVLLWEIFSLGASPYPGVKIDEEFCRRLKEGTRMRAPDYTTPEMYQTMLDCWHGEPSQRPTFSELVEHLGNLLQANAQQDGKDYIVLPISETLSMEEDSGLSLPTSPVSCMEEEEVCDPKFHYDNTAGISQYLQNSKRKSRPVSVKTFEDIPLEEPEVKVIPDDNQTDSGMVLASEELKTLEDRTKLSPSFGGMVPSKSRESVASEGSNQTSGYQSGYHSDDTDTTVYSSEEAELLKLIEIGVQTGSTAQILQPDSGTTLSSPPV

SMILES	inhibition [1]	inhibition [2]	IC50 (T47D)	IC50 (HeLa)
CN(C)C(=O)c1cc2cnc(Nc3ccc(NC(=O)C4(C(=O)Nc5ccc(F)cc5)CC4)cc3)nc2n1C1CCCC1	0%			
CC(C)n1nnc2ccc(-c3nc(Nc4ccc(NC(=O)C5(C(=O)Nc6cccc(C(F)(F)F)c6)CC5)cc4)ncc3F)cc21	46%	13%		
CC(C)n1nnc2ccc(-c3nc(Nc4ccc(NC(=O)C5(C(=O)Nc6cccc(Br)c6)CC5)cc4)ncc3F)cc21	55%	34%		
Cc1nc2c(F)cc(-c3nc(Nc4ccc(CNC(=O)C5(C(=O)Nc6ccc(C(F)(F)F)cc6)CC5)cc4)ncc3F)cc2n1C(C)C	74%	37%		
Cc1nc2c(F)cc(-c3nc(Nc4ccc(NC(=O)C5(C(=O)Nc6cccc(C(F)(F)F)c6)CC5)cc4)ncc3F)cc2n1C(C)C	80%	31%		
Cc1nc2c(F)cc(-c3nc(Nc4ccc(NC(=O)C5(C(=O)Nc6cccc(Br)c6)CC5)cc4)ncc3F)cc2n1C(C)C	90%	83%		
CC(C)n1nnc2ccc(-c3nc(Nc4ccc(NC(=O)C5(C(=O)Nc6cccc(Cl)c6)CC5)cc4)ncc3F)cc21	60%	50%		
CC(C)n1nnc2ccc(-c3nc(Nc4ccc(NC(=O)C5(C(=O)Nc6ccc(C(F)(F)F)cc6)CC5)cc4)ncc3F)cc21	56%	31%		
CC(C)n1nnc2ccc(-c3nc(Nc4ccc(NC(=O)C5(C(=O)Nc6ccc(Br)cc6)CC5)cc4)ncc3F)cc21	52%	24%		
CC(C)n1nnc2ccc(-c3nc(Nc4ccc(NC(=O)C5(C(=O)Nc6ccc(Cl)c(C(F)(F)F)c6)CC5)cc4)ncc3F)cc21	41%	8%		
Cc1nc2c(F)cc(-c3nc(Nc4ccc(CNC(=O)C5(C(=O)Nc6ccc(Cl)cc6)CC5)cc4)ncc3F)cc2n1C(C)C	91%	88%		
CC(C)n1nnc2ccc(-c3nc(Nc4ccc(NC(=O)C5(C(=O)Nc6cccc(F)c6)CC5)cc4)ncc3F)cc21	69%	79%		
Cc1cccc(NC(=O)C2(C(=O)Nc3ccc(Nc4ncc(F)c(-c5cc(F)c6nc(C)n(C(C)C)c6c5)n4)cc3)CC2)c1	95%	97%	0.203 µM	0.178 µM
Cc1ccc(NC(=O)C2(C(=O)NCc3ccc(Nc4ncc(F)c(-c5cc(F)c6nc(C)n(C(C)C)c6c5)n4)cc3)CC2)cc1	95%	97%	0.771 µM	0.252 µM
CC(C)n1nnc2ccc(-c3nc(Nc4ccc(NC(=O)C5(C(=O)Nc6ccc(F)cc6)CC5)cc4)ncc3F)cc21	84%	69%		
Cc1nc2c(F)cc(-c3nc(Nc4ccc(NC(=O)C5(C(=O)Nc6ccc(Br)cc6)CC5)cc4)ncc3F)cc2n1C(C)C	91%	90%	0.12 µM	0.597 µM
Cc1nc2c(F)cc(-c3nc(Nc4ccc(NC(=O)C5(C(=O)Nc6ccc(Cl)c(C(F)(F)F)c6)CC5)cc4)ncc3F)cc2n1C(C)C	68%	34%		
Cc1nc2c(F)cc(-c3nc(Nc4ccc(CNC(=O)C5(C(=O)Nc6ccc(Cl)c(C(F)(F)F)c6)CC5)cc4)ncc3F)cc2n1C(C)C	57%	51%		
Cc1nc2c(F)cc(-c3nc(Nc4ccc(CNC(=O)C5(C(=O)Nc6ccc(Br)cc6)CC5)cc4)ncc3F)cc2n1C(C)C	90%	93%	0.109 µM	0.33 µM
Cc1nc2c(F)cc(-c3nc(Nc4ccc(NC(=O)C5(C(=O)Nc6cccc(F)c6)CC5)cc4)ncc3F)cc2n1C(C)C	90%	96%	0.0293 µM	0.105 µM
Cc1cccc(NC(=O)C2(C(=O)Nc3ccc(Nc4ncc(F)c(-c5ccc6nnn(C(C)C)c6c5)n4)cc3)CC2)c1	73%	75%		
Cc1nc2c(F)cc(-c3nc(Nc4ccc(NC(=O)C5(C(=O)Nc6cccc(Cl)c6)CC5)cc4)ncc3F)cc2n1C(C)C	90%	74%		
Cc1ccc(NC(=O)C2(C(=O)Nc3ccc(Nc4ncc(F)c(-c5ccc6nnn(C(C)C)c6c5)n4)cc3)CC2)cc1	78%	81%		
CC(C)n1nnc2ccc(-c3nc(Nc4ccc(NC(=O)C5(C(=O)Nc6ccc(Cl)cc6)CC5)cc4)ncc3F)cc21	59%	21%		
Cc1nc2c(F)cc(-c3nc(Nc4ccc(NC(=O)C5(C(=O)Nc6ccc(F)cc6)CC5)cc4)ncc3F)cc2n1C(C)C	91%	98%	0.0255 µM	0.191 µM
Cc1nc2c(F)cc(-c3nc(Nc4ccc(NC(=O)C5(C(=O)Nc6ccc(Cl)cc6)CC5)cc4)ncc3F)cc2n1C(C)C	74%	76%		
Cc1nc2c(F)cc(-c3nc(Nc4ccc(NC(=O)C5(C(=O)Nc6ccc(C(F)(F)F)cc6)CC5)cc4)ncc3F)cc2n1C(C)C	80%	74%		
